Source: ChEMBL document CHEMBL1145518, “Potent immune-modulating and anticancer effects of NKT cell stimulatory glycolipids” (2007)
Active and inactive are the calls of the source. The calls are words filed in the database; no cut-off is given here.

Experiments:
[1] = Induction of IL2 secretion in human CD161+ CD3+ NKT cells at 10 ug/ml after 18 hrs relative to basal level; format: functional
Summary of the method: (§1)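 Human Vα24i NKT cell lines were expanded for 10 days on irradiated (3,000 rad) autologous immature DCs with 10 units/ml IL-2. The cells (1 × 10^5) were cocultured with 5 × 10^4 irradiated immature CD14+ DCs plus glycolipid at 10 μg/ml. Supernatants were collected at 18 h and read on a 22-plex Luminex bead panel. Triplicates, mean ± SD.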

[2] = Induction of IL8 secretion in human CD161+ CD3+ NKT cells at 10 ug/ml after 18 hrs relative to basal level; format: functional; summary of the method: as §1
[3] = Induction of TNFalpha secretion in human CD161+ CD3+ NKT cells at 10 ug/ml after 18 hrs relative to basal level; format: functional; summary of the method: as §1
Mus musculus [4] = assay: Increase in CD8/CD4 T cell ratio in BALB/c mouse at 2 ug, iv after 72 hrs by flow cytometry; format: functional, organism-based
Mus musculus [5] = assay: Induction of IL2 secretion in BALB/c mouse serum at 2 ug, iv after 2 hrs relative to control; format: functional
Summary of the method: (§2)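 BALB/c mice received an i.v. injection of 100 μl of glycolipid diluted to 20 μg/ml in saline from DMSO stock, with 1% DMSO as vehicle. Serum cytokines/chemokines were measured at 2 and 18 h after injection.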

Mus musculus [6] = assay: Induction of KC secretion in BALB/c mouse serum at 2 ug, iv after 2 hrs relative to control; format: functional; summary of the method: as §2
NKT = assay: Stimulation of cell expansion of human invariant CD161+/ Valpha24+/ CD56+/ CD3+ NKT cells by flow cytometry method; format: functional, cell-based
Summary of the method: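 CD56+ NK/NKT mixtures (2 × 10^6) were isolated from human leukopaks with anti-CD56 microbeads. They were cocultured with 4 × 10^5 autologous immature CD14+ DCs pulsed with glycolipid at 3 μg/ml, or with 0.3% DMSO, on day 2 for 18 h. Suspension cells were then transferred and kept in 100 units/ml IL-2 with fresh medium every 3 days. On day 9, CD161+/Vα24TCR+ cells were gated by flow cytometry and total Vα24i NKT cells counted. Triplicates, mean ± SD.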

dendritic = assay: Activation of TCR in human immature dendritic cells assessed as increase in CD3epsilon phosphorylation; format: cell-based
Summary of the method: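 Human HeLa, HeLa-CD1d or autologous immature DCs were loaded with glycolipid at 10 μg/ml, or DMSO, for 2 h. Then 3 × 10^5 naïve CD161+/CD3+ NKT cells were added; these were bead-isolated and kept in 100 units/ml IL-2. After 5–10 min the cells were washed and lysed at 4°C. Phospho-CD3ε, ERK1/2 (Thr-185/Tyr-187) and CREB (Ser-133) were read by Luminex bead assay as median fluorescence normalized to total protein, expressed as fold over 1% DMSO.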

Mus musculus [7] = assay: Activation of dendritic cells in BALB/c mouse at 2 ug, iv after 72 hrs by flow cytometry; format: functional, organism-based
Summary of the method: (§3)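 BALB/c mice (n = 4/group) were given 100 μl of glycolipid at 20 μg/ml in saline i.v., or 100 μl of 1% DMSO. Spleens were harvested after 72 h and splenocyte subsets counted by flow cytometry: mature DCs as CD11c+/CD80+/CD86+, activated NK as U5A2-13Ag+/CD3−/CD69+, activated NKT as U5A2-13Ag+/CD3+/CD69+. Assays were run in duplicate, mean ± SD.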

Mus musculus [8] = assay: Activation of B cells in BALB/c mouse at 2 ug, iv after 72 hrs by flow cytometry; format: functional, organism-based
[9] = Promotion of maturation of human dendritic cells assessed as increase in CD40 expression at 3 ug/ml after 48 hrs; format: functional, cell-based; conditions: Dendritic cell
Summary of the method: (§4)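 Immature DCs were derived from leukopak CD14+ cells by 2 days in 300 units/ml GM-CSF plus 100 units/ml IL-4. DCs (2 × 10^6) were incubated with glycolipid at 3 μg/ml or vehicle for 48 h. Surface CD40, CD80, CD83, CD86 and HLA-DR were measured by flow cytometry as mean fluorescence intensity.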

[10] = Promotion of maturation of human dendritic cells assessed as increase in CD80 expression at 3 ug/ml after 48 hrs; format: functional, cell-based; conditions: Dendritic cell; summary of the method: as §4
[11] = Promotion of maturation of human dendritic cells assessed as increase in CD83 expression at 3 ug/ml after 48 hrs; format: functional, cell-based; conditions: Dendritic cell; summary of the method: as §4
[12] = Promotion of maturation of human dendritic cells assessed as increase in CD86 expression at 3 ug/ml after 48 hrs; format: functional, cell-based; conditions: Dendritic cell; summary of the method: as §4
[13] = Promotion of maturation of human dendritic cells assessed as increase in HLA-DR expression at 3 ug/ml after 48 hrs; format: functional, cell-based; conditions: Dendritic cell; summary of the method: as §4
Mus musculus [14] = assay: Activation of natural killer cells in BALB/c mouse at 2 ug, iv after 72 hrs by flow cytometry; format: functional, organism-based; summary of the method: as §3
Mus musculus [15] = assay: Activation of NKT cells in BALB/c mouse at 2 ug, iv after 72 hrs by flow cytometry; format: functional, organism-based; summary of the method: as §3

Compound	Activity [1]	Activity [2]	Activity [3]	Activity (Mus musculus [4])	Activity (Mus musculus [5])	Activity (Mus musculus [6])	Activity (NKT)	Activity (dendritic)	Activity (Mus musculus [7])	Activity (Mus musculus [8])	Activity [9]	Activity [10]	Activity [11]	Activity [12]	Activity [13]	Activity (Mus musculus [14])	Activity (Mus musculus [15])
CCCCCCCCCCCCCCCCCCCCCCCCCC(=O)N[C@@H](CO[C@H]1O[C@H](CO)[C@H](O)[C@H](O)[C@H]1O)[C@H](O)[C@H](O)CCCCCCCCCCCCCC [RGI-7000]	2.3	1.7	7.7	Active	58.9	30.5	Active	10.8	Active	Active							
CCCCCCCCCCCCCCCCCCCCCCCCCC(=O)N[C@@H](CO[C@H]1O[C@H](CO)[C@H](O)[C@H](O)[C@H]1O)[C@H](O)[C@H](O)CCc1ccccc1	2.8	3	7.6	Active	75.3	19.2		17.3	Active		Active	Active	Active	Active	Active	Active	Active
